Laboratory results reported in paper PMC2532710 (Nucleic Acids Research, 2008).
Where “and” joins values, the source holds several entries; their conditions need not be identical. Equal entries are not always repeated.

Tests used:
Lagging strand fork = assay: 2-AP titration Kd, lagging strand fork; format: binding; conditions: Kd ratio, n = 1
Procedure, shortened: (§1)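 Each substrate carried 2-AP at strand 4, position 2 and was used at 0.1 μM in 20 mM Tris-HCl pH 7.8, 25 mM NaCl, 1 mM EDTA, 1.6% DMSO at 24°C. Peptide dimer added in 2-fold steps from 0.003125 μM, 3 min each. Excitation 315 nm, emission 330–430 nm. Adenine background subtracted, 365–375 nm averaged. Fc fitted by least squares to pooled 2–3 dilution series. Value given as Kd relative to HJ Kd.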

[1] = tested on: RecG binding to HJ substrate; conditions: cited from earlier work
[2] = tested on: central thymine bases of HJ; conditions: bound to HJ; cited from earlier work
flayed duplex molecule = assay: 2-AP fluorescence quenching, flayed duplex; format: binding
Procedure, shortened: (§2)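 Substrates were annealed from oligos (boiled 5 min, slow-cooled), gel-purified on native 12% PAGE and quantified spectrophotometrically. After ≥10 min equilibration, emission was read at 330–430 nm (excitation 315 nm). Adenine-substituted spectra were subtracted, and fold decrease at 370 nm was taken versus no peptide.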

[3] = tested on: replication fork substrates; conditions: ref K. Kepple, Ph.D. Thesis, 2006; cited from earlier work
[4] = tested on: replication fork substrate; assay: 2-AP fluorescence quenching, replication fork; format: binding
Procedure, shortened: as §2

HJ substrate [5] = assay: 2-AP fluorescence quenching, HJ substrate; format: binding
Procedure, shortened: as §2

RecG helicase = conditions: cited from earlier work
HJ substrate [6] = assay: dissociation from HJ; format: binding
human RAD54 protein = conditions: cited from earlier work
[7] = tested on: fork substrate with only the leading strand; assay: 2-AP fluorescence quenching, leading strand fork; format: binding
Procedure, shortened: as §2

Oligo = assay: 2-AP titration Kd, oligo; format: binding; conditions: Kd ratio, n = 1
Procedure, shortened: as §1

protein-free HJ DNA = conditions: cited from earlier work
RuvABC complex = conditions: cited from earlier work
[8] = tested on: 1AP1 oligonucleotide alone (ssDNA); assay: 2-AP fluorescence quenching, single oligonucleotide; format: binding
[9] = tested on: RecG binding to HJ substrate; assay: RecG/; design: species or system Escherichia coli
Flayed fork = assay: 2-AP titration Kd, flayed fork; format: binding; conditions: Kd ratio, n = 1
Procedure, shortened: as §1

Holliday junction = assay: 2-AP titration Kd, Holliday junction; format: binding; conditions: Kd ratio, n = 1
Procedure, shortened: as §1

Complete fork = assay: 2-AP titration Kd, complete fork; format: binding; conditions: Kd ratio, n = 1
Procedure, shortened: as §1

linear dsDNA = conditions: cited from earlier work
RecG/HJ complex = assay: displacement of RecG from HJ DNA; format: binding, Escherichia coli; conditions: 0.1 μM (WRWYCR)2

- Fold reduced versus HJ (Lagging strand fork): 5.5
- Fold reduced versus HJ (Oligo): 51.1
- mechanism of inhibition of RecG [9]: competitive mechanism
- inhibition of RecG binding to HJ ([9]; 0.02 μM RecG, 0.025 μM peptide dimer, 2 nM HJ): strongly inhibited
- inhibition of RecG binding to HJ ([9]; 0.02 μM RecG, 0.1 μM peptide, 2 nM HJ): almost completely inhibited
- inhibition of RecG binding to HJ ([9]; 0.2 μM RecG, 0.025 μM peptide): only weak inhibition
- Fold reduced versus HJ (Flayed fork): 43.9
- Fold reduced versus HJ (Holliday junction): 1
- Fold reduced versus HJ (Complete fork): 4.4
- disappearance of band with two RecG monomers per HJ (RecG/HJ complex): takes far longer to disappear
Substance: (WRWYCR)2 (disulfide)
- complexes formed when peptide and RecG are added together to HJ [1]: mostly peptide–HJ complexes
- increase in KMnO4 sensitivity of central thymine bases [2]: ~2 fold
- fold decrease in 2-AP fluorescence at 370 nm (flayed duplex molecule; Flayed-1AP1 (central base), 1.6 μM dimer, 8:1): 1.3 fold
- fold decrease in 2-AP fluorescence at 370 nm (flayed duplex molecule; Flayed-4AP1 (central base), 0.8 μM dimer, 4:1): 1.2 fold
- 2-AP quenching (flayed duplex molecule; Flayed-4AP1, 4AP2 and 4AP3, compared with leading strand fork): even less sensitive to quenching
- fold decrease in 2-AP fluorescence at 370 nm (flayed duplex molecule; Flayed-4AP2 (central base), 0.05 μM dimer, 0.25:1): 1.0 fold
- fold decrease in 2-AP fluorescence at 370 nm (flayed duplex molecule; Flayed-4AP2 (central base), 0.8 μM dimer, 4:1): 1.3 fold
- fold decrease in 2-AP fluorescence at 370 nm (flayed duplex molecule; Flayed-4AP3, 0.05 μM dimer, 0.25:1): 1.0 fold
- fold decrease in 2-AP fluorescence at 370 nm (flayed duplex molecule; Flayed-4AP3, 0.8 μM dimer, 4:1): 1.2 fold
- fold decrease in 2-AP fluorescence at 370 nm (flayed duplex molecule; Flayed-4AP3, 1.6 μM dimer, 8:1): 1.3 fold
- fold decrease in 2-AP fluorescence at 370 nm (flayed duplex molecule; Flayed-4AP4, 0.05 μM dimer, 0.25:1): 1.0 fold
- fold decrease in 2-AP fluorescence at 370 nm (flayed duplex molecule; Flayed-4AP4, 0.2 μM dimer, 1:1): 1.0 fold
- fold decrease in 2-AP fluorescence at 370 nm (flayed duplex molecule; Flayed-4AP4, 1.6 μM dimer, 8:1): 1.2 fold
- 2-AP quenching (flayed duplex molecule; Flayed-4AP4 and Flayed-1AP1): only weakly quenched
- binding to replication forks by band shift [3]: unable to detect binding
- fold decrease in 2-AP fluorescence at 370 nm ([4]; Fork-1AP1 (central base), 0.05 μM dimer, 0.25:1): 1.0 fold
- fold decrease in 2-AP fluorescence at 370 nm ([4]; Fork-1AP1 (central base), 0.2 μM dimer, 1:1): 1.0 fold
- fold decrease in 2-AP fluorescence at 370 nm ([4]; Fork-1AP1 (central base), 0.8 μM dimer, 4:1): 1.2 fold
- fold decrease in 2-AP fluorescence at 370 nm ([4]; Fork-3AP2, 0.2 μM dimer, 1:1): 1.0 fold
- fold decrease in 2-AP fluorescence at 370 nm ([4]; Fork-3AP2, 1.6 μM dimer, 8:1): 1.2 fold
- fold decrease in 2-AP fluorescence at 370 nm ([4]; Fork-4AP1 (central base), 0.05 μM dimer, 0.25:1): 1.0 fold
- fold decrease in 2-AP fluorescence at 370 nm ([4]; Fork-4AP1 (central base), 1.6 μM dimer, 8:1): 1.7 fold
- fold decrease in 2-AP fluorescence at 370 nm ([4]; Fork-4AP2 (central base), 0.05 μM dimer, 0.25:1): 1.0 fold
- fold decrease in 2-AP fluorescence at 370 nm ([4]; Fork-4AP2 (central base), 0.2 μM dimer, 1:1): 1.0 fold
- fold decrease in 2-AP fluorescence at 370 nm ([4]; Fork-4AP3, 0.05 μM dimer, 0.25:1): 1.0 fold
- fold decrease in 2-AP fluorescence at 370 nm ([4]; Fork-4AP3, 0.2 μM dimer, 1:1): 1.0 fold
- fold decrease in 2-AP fluorescence at 370 nm ([4]; Fork-4AP3, 0.8 μM dimer, 4:1): 1.2 fold
- fold decrease in 2-AP fluorescence at 370 nm ([4]; Fork-4AP4, 0.05 μM dimer, 0.25:1): 1.0 fold
- fold decrease in 2-AP fluorescence at 370 nm ([4]; Fork-4AP4, 0.2 μM dimer, 1:1): 1.0 fold
- fold decrease in 2-AP fluorescence at 370 nm ([4]; Fork-4AP4, 0.8 μM dimer, 4:1): 1.0 fold
- fold decrease in 2-AP fluorescence at 370 nm ([4]; Fork-4AP4, 1.6 μM dimer, 8:1): 1.2 fold
- quenching of four central 2-AP bases (HJ substrate [5]; 4-fold excess of peptide dimer over substrate): at least 1.6 fold
- fold decrease in 2-AP fluorescence at 370 nm (HJ substrate [5]; HJ-1AP1 (central base), 0.2 μM dimer, 1:1): 1.2 fold
- fold decrease in 2-AP fluorescence at 370 nm (HJ substrate [5]; HJ-1AP1 (central base), 0.8 μM dimer, 4:1): 1.6 fold
- fold decrease in 2-AP fluorescence at 370 nm (HJ substrate [5]; HJ-1AP1 (central base), 1.6 μM dimer, 8:1): 1.8 fold
- fold decrease in 2-AP fluorescence at 370 nm (HJ substrate [5]; HJ-3AP1 (central base), 0.2 μM dimer, 1:1): 1.3 fold
- fold decrease in 2-AP fluorescence at 370 nm (HJ substrate [5]; HJ-3AP1 (central base), 0.8 μM dimer, 4:1): 2.0 fold
- fold decrease in 2-AP fluorescence at 370 nm (HJ substrate [5]; HJ-3AP1 (central base), 1.6 μM dimer, 8:1): 2.2 fold
- fold decrease in 2-AP fluorescence at 370 nm (HJ substrate [5]; HJ-3AP2, 0.2 μM dimer, 1:1): 1.0 fold
- fold decrease in 2-AP fluorescence at 370 nm (HJ substrate [5]; HJ-4AP1 (central base), 0.2 μM dimer, 1:1): 1.2 fold
- fold decrease in 2-AP fluorescence at 370 nm (HJ substrate [5]; HJ-4AP1 (central base), 0.8 μM dimer, 4:1): 1.9 fold
- fold decrease in 2-AP fluorescence at 370 nm (HJ substrate [5]; HJ-4AP1 (central base), 1.6 μM dimer, 8:1): 1.8 fold
- fold decrease in 2-AP fluorescence at 370 nm (HJ substrate [5]; HJ-4AP2 (central base), 0.05 μM dimer, 0.25:1): 1.0 fold
- fold decrease in 2-AP fluorescence at 370 nm (HJ substrate [5]; HJ-4AP2 (central base), 0.2 μM dimer, 1:1): 1.2 fold
- fold decrease in 2-AP fluorescence at 370 nm (HJ substrate [5]; HJ-4AP2 (central base), 0.8 μM dimer, 4:1): 2 fold and 2.0 fold
- fold decrease in 2-AP fluorescence at 370 nm (HJ substrate [5]; HJ-4AP2 (central base), 1.6 μM dimer, 8:1): 2.2 fold
- fold decrease in 2-AP fluorescence at 370 nm (HJ substrate [5]; HJ-4AP3, 0.05 μM dimer, 0.25:1): 1.0 fold
- fold decrease in 2-AP fluorescence at 370 nm (HJ substrate [5]; HJ-4AP3, 0.2 μM dimer, 1:1): 1.2 fold
- fold decrease in 2-AP fluorescence at 370 nm (HJ substrate [5]; HJ-4AP4, 0.05 μM dimer, 0.25:1): 1.0 fold
- fold decrease in 2-AP fluorescence at 370 nm (HJ substrate [5]; HJ-4AP4, 0.2 μM dimer, 1:1): 1.0 fold
- fold decrease in 2-AP fluorescence at 370 nm (HJ substrate [5]; HJ-4AP4, 0.8 μM dimer, 4:1): 1.2 fold
- fold decrease in 2-AP fluorescence at 370 nm (HJ substrate [5]; HJ-4AP4, 1.6 μM dimer, 8:1): 1.2 fold
- quenching of 2-AP in the center of HJ and replication forks (HJ substrate [5]; center of both HJ and replication forks): quench the fluorescence of 2-AP bases
- quenching of central bases, preliminary set (HJ substrate [5]; the eighth central base, Boldt and Segall, unpublished data, preliminary): 1.6 X
- inhibition of unwinding of branched DNA substrates by RecG (RecG helicase): inhibit unwinding of branched DNA substrates
- inhibition of RecG by fork type (RecG helicase; fork with only lagging vs only leading strand): inhibits RecG most on a fork substrate with only the lagging strand and least on a fork substrate with only the leading strand
- time for half of bound peptide to dissociate (HJ substrate [6]; 0.015 μM (WRWYCR)2, 1 nM labeled HJ, 0.2 μM unlabeled HJ (200X), 4°C): More than an hour
- dissociation slower than RecG (HJ substrate [6]; peptide vs RecG, from HJ): about 2 X
- inhibition of D-loop unwinding activity (human RAD54 protein): inhibit the D-loop unwinding activity
- fold decrease in 2-AP fluorescence at 370 nm ([7]; Lead-1AP1 (central base), 0.05 μM dimer, 0.25:1): 1.0 fold
- fold decrease in 2-AP fluorescence at 370 nm ([7]; Lead-1AP1 (central base), 1.6 μM dimer, 8:1): 1.3 fold
- fold decrease in 2-AP fluorescence at 370 nm ([7]; Lead-4AP1 (central base), 0.05 μM dimer, 0.25:1): 1.0 fold
- fold decrease in 2-AP fluorescence at 370 nm ([7]; Lead-4AP1 (central base), 0.8 μM dimer, 4:1): 1.3 fold
- fold decrease in 2-AP fluorescence at 370 nm ([7]; Lead-4AP1 (central base), 1.6 μM dimer, 8:1): 1.7 fold
- 2-AP quenching ([7]; Lead-4AP1, Lead-4AP2 and Lead-4AP3): all quenched by the peptide
- fold decrease in 2-AP fluorescence at 370 nm ([7]; Lead-4AP2 (central base), 0.05 μM dimer, 0.25:1): 1.0 fold
- fold decrease in 2-AP fluorescence at 370 nm ([7]; Lead-4AP2 (central base), 0.8 μM dimer, 4:1): 1.2 fold
- fold decrease in 2-AP fluorescence at 370 nm ([7]; Lead-4AP3, 0.05 μM dimer, 0.25:1): 1.0 fold
- fold decrease in 2-AP fluorescence at 370 nm ([7]; Lead-4AP3, 0.8 μM dimer, 4:1): 1.2 fold
- fold decrease in 2-AP fluorescence at 370 nm ([7]; Lead-4AP4, 0.2 μM dimer, 1:1): 1.0 fold
- fold decrease in 2-AP fluorescence at 370 nm ([7]; Lead-4AP4, 1.6 μM dimer, 8:1): 1.2 fold
- 2-AP quenching ([7]; Lead-4AP4 and Lead-1AP1): less sensitive
- binding to free HJ DNA (protein-free HJ DNA): bind specifically to free HJ DNA
- effect of Mg^2+ or spermidine on HJ binding (protein-free HJ DNA): strongly inhibited
- inhibition of HJ resolution by RuvABC (RuvABC complex): inhibit
- IC50 (RuvABC complex; read-out: IC50, RuvABC): ~50 nM
- 2-AP quenching ([8]; 8-fold molar excess of peptide, data not shown): no significant quenching
- 2-AP quenching ([8]; 16-fold peptide excess): Quenching begins
- 2-AP quenching ([8]; 32-fold excess): increases
- inhibition of RecG–DNA complexes, order of addition ([9]; data not shown, Saha and Segall, unpublished data): occurs whether the peptide is added to DNA 10 min before or after RecG
- interaction with linear dsDNA (linear dsDNA): not with linear dsDNA
- binding to dsDNA (linear dsDNA; high concentrations): binds to dsDNA nonspecifically at high concentrations
